Assay results as given in ChEMBL document CHEMBL2346560, “Structure and function of a potent lipopolysaccharide-binding antimicrobial and anti-inflammatory peptide” (J Med Chem, 2013).
Values after ≈ are worked out from the molar mass of the structure shown. Active and inactive are the calls of the source. No cut-off for these calls is given here. Bridge positions count the residues as written; N and C are the ends. Peptide text beside a SMILES is read from it.

Experiments:
Candida albicans [1] = assay: Antifungal activity against Candida albicans ATCC 2002 treated with CaCl2 after 16 hrs by broth dilution method; format: functional; conditions: ATCC 2002, 16 h
In short: (§1)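 Salt sensitivity of the MIC. Peptide was tested in water, NaCl, CaCl2, MgCl2 or PBS (Na2HPO4-NaH2PO4, pH 7.4), with every salt at 150 mM. Values are means of three independent experiments, each run in duplicate.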

RAW264.7 [2] = assay: Cytotoxicity against mouse RAW264.7 cells at <25 ug/mL after 24 hrs by MTT assay; format: cell-based; conditions: raw264.7, 24 h
Escherichia coli [3] = assay: Bactericidal activity against Escherichia coli ATCC 25922 at 10 times MIC after 20 mins by colony counting assay (reference value: 79.3 CFU); format: functional
RAW264.7 [4] = assay: Cytotoxicity against mouse RAW264.7 cells at >25 ug/mL after 24 hrs by MTT assay; format: cell-based; conditions: raw264.7, 24 h
Escherichia coli [5] = assay: Bactericidal activity against Escherichia coli ATCC 25922 at MIC after 20 mins by colony counting assay (reference value: 79.3 CFU); format: functional
RAW264.7 [6] = assay: Antiinflammatory activity in mouse RAW264.7 cells assessed as inhibition of LPS-induced TNF alpha production at 20 ug/mL after 24 hrs by ELISA relative to control; format: functional; conditions: RAW264.7, 24 h
In short: (§2)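 RAW 264.7 cells (2 × 10^5) were plated and allowed to adhere. They were given peptide (2.5, 5, 10, 20 µg/mL) with or without LPS (E. coli 055:B5, 20 ng/mL) for 24 h. Supernatant TNF-α, IL-6 and MCP-1 were measured by ELISA at A450. Controls were LPS alone and untreated cells. Mean ± SEM of three separate experiments.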

Escherichia coli [7] = assay: Antibacterial activity against ampicillin, benzylpencillin-resistant Escherichia coli 08A852 after 16 hrs by broth dilution method; format: functional; conditions: 08A852, 16 h
In short: (§3)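 MIC read-out, reported in µg/mL with µM equivalents. Each value is the mean of three independent experiments, each run in duplicate.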

Escherichia coli [8] = assay: Bactericidal activity against Escherichia coli ATCC 25922 at 10 times MIC after 5 mins by colony counting assay (reference value: 47.7 CFU); format: functional
Pseudomonas aeruginosa [9] = assay: Antibacterial activity against Pseudomonas aeruginosa ATCC 27853 treated with MgCl2 after 16 hrs by broth dilution method; format: functional; conditions: ATCC 27853, 16 h; in short: as §1
Staphylococcus aureus [10] = assay: Antibacterial activity against ampicillin, benzylpencillin-resistant Staphylococcus aureus 08A865 after 16 hrs by broth dilution method; format: functional; conditions: 08A865, 16 h; in short: as §3
Escherichia coli [11] = assay: Antibacterial activity against Escherichia coli ATCC 25922 treated with PBS after 16 hrs by broth dilution method; format: functional; conditions: ATCC 25922, 16 h; in short: as §1
Candida albicans [12] = assay: Antifungal activity against Candida albicans ATCC 2002 after 16 hrs by broth dilution method; format: functional; conditions: ATCC 2002, 16 h; in short: as §3
[13] = Toxicity in human RBC assessed as induction of hemolysis at 50 ug/mL after 30 mins relative to control; format: cell-based, Erythrocyte; conditions: red blood cells (RBC), read-out: Activity
In short: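 Human red blood cells incubated with peptide. Hemoglobin release read as absorbance at 540 nm and expressed against 1% Triton X-100 as positive control.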

Escherichia coli [14] = assay: Antibacterial activity against Escherichia coli ATCC 25922 assessed as plasma membrane rupture after 30 mins by scanning electron microscopic analysis; format: functional, organism-based
In short: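 E. coli (about 2 × 10^7 CFU/mL) was exposed to peptide at 1 × MIC, 37 °C, 30 min, beside an untreated control. Cells were pelleted, fixed in 2.5% buffered glutaraldehyde (4 °C, 2 h), post-fixed in 1% osmium tetroxide (2 h), dehydrated through graded ethanol, frozen in tert-butyl alcohol and vacuum-dried, then imaged by SEM.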

RAW264.7 [15] = assay: Antiinflammatory activity in mouse RAW264.7 cells assessed as inhibition of LPS-induced NO production at 20 ug/mL after 24 hrs by spectrophotometric analysis relative to control; format: functional; conditions: RAW264.7, 24 h
In short: (§4)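 RAW 264.7 cells (1 × 10^7) in RPMI-1640 with 10% FBS and penicillin/streptomycin were treated with peptide (2.5, 5, 10, 20 µg/mL) with or without LPS (E. coli 055:B5, 100 ng/mL) for 24 h. Medium nitrite was measured with Griess reagent at A540 against a NaNO2 standard curve. Control was LPS alone. Mean ± SEM of three separate experiments.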

Pseudomonas aeruginosa [16] = assay: Antibacterial activity against ampicillin, benzylpencillin-resistant Pseudomonas aeruginosa 08031205 after 16 hrs by broth dilution method; format: functional; conditions: Pseudomonas aeruginosa, 08031205, 16 h; in short: as §3
Candida albicans [17] = assay: Antifungal activity against Candida albicans ATCC 2002 treated with MgCl2 after 16 hrs by broth dilution method; format: functional; conditions: ATCC 2002, 16 h; in short: as §1
Bacillus subtilis [18] = assay: Antibacterial activity against Bacillus subtilis 6633 after 16 hrs by broth dilution method; format: functional; conditions: Bacillus subtilis, 6633, 16 h
In short: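 MIC determined by an earlier in-house method. Values are means of three independent experiments, each run in duplicate.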

RAW264.7 [19] = assay: Antiinflammatory activity in mouse RAW264.7 cells assessed as inhibition of LPS-induced NO production at 2.5 ug/mL after 24 hrs by spectrophotometric analysis relative to control; format: functional; conditions: RAW264.7, 24 h; in short: as §4
Staphylococcus aureus [20] = assay: Antibacterial activity against Staphylococcus aureus ATCC 2592 treated with PBS after 16 hrs by broth dilution method; format: functional; conditions: ATCC 2592, 16 h; in short: as §1
Staphylococcus aureus [21] = assay: Antibacterial activity against Staphylococcus aureus ATCC 2592 treated with water after 16 hrs by broth dilution method; format: functional; conditions: ATCC 2592, 16 h; in short: as §1
Candida albicans [22] = assay: Antifungal activity against Candida albicans ATCC 2002 treated with NaCl after 16 hrs by broth dilution method; format: functional; conditions: ATCC 2002, 16 h; in short: as §1
Pseudomonas aeruginosa [23] = assay: Antibacterial activity against Pseudomonas aeruginosa ATCC 27853 treated with NaCl after 16 hrs by broth dilution method; format: functional; conditions: ATCC 27853, 16 h; in short: as §1
RAW264.7 [24] = assay: Antiinflammatory activity in mouse RAW264.7 cells assessed as inhibition of LPS-induced MCP1 production at 20 ug/mL after 24 hrs by ELISA relative to control; format: functional; conditions: RAW264.7, 24 h; in short: as §2
Candida albicans [25] = assay: Antifungal activity against ampicillin, benzylpencillin-resistant Candida albicans 080227710 after 16 hrs by broth dilution method; format: functional; conditions: Candida albicans, 080227710, 16 h; in short: as §3
RAW264.7 [26] = assay: Antiinflammatory activity in mouse RAW264.7 cells assessed as inhibition of LPS-induced IL6 production at 20 ug/mL after 24 hrs by ELISA relative to control; format: functional; conditions: RAW264.7, 24 h; in short: as §2
Bacillus subtilis [27] = assay: Antibacterial activity against Bacillus subtilis 6633 treated with PBS after 16 hrs by broth dilution method; format: functional; conditions: Bacillus subtilis, 6633, 16 h; in short: as §1
RAW264.7 [28] = assay: Cytotoxicity against mouse RAW264.7 cells at 50 ug/mL after 24 hrs by MTT assay relative to control; format: cell-based; conditions: raw264.7, 24 h
Bacillus subtilis [29] = assay: Antibacterial activity against Bacillus subtilis 6633 treated with water after 16 hrs by broth dilution method; format: functional; conditions: Bacillus subtilis, 6633, 16 h; in short: as §1
RAW264.7 [30] = assay: Antiinflammatory activity in mouse RAW264.7 cells assessed as inhibition of LPS-induced NO production at 5 ug/mL after 24 hrs by spectrophotometric analysis relative to control; format: functional; conditions: RAW264.7, 24 h; in short: as §4
RAW264.7 [31] = assay: Antiinflammatory activity in mouse RAW264.7 cells assessed as inhibition of LPS-induced IL6 production after 24 hrs by ELISA; format: functional, cell-based; in short: as §2

## CC[C@H](C)[C@H](NC(=O)[C@H](Cc1cnc[nH]1)NC(=O)[C@H](CO)NC(=O)[C@@H](NC(=O)[C@@H](NC(=O)[C@@H](NC(=O)[C@@H](NC(=O)[C@H](CCCNC(=N)N)NC(=O)[C@H](CC(C)C)NC(=O)[C@H](CCCCN)NC(=O)[C@H](CCC(=O)O)NC(=O)[C@H](CCCCN)NC(=O)[C@H](CC(C)C)NC(=O)[C@H](CCCCN)NC(=O)[C@@H]1CSSC[C@H](NC(=O)[C@H](CCCCN)NC(=O)[C@@H](N)CCCNC(=N)N)C(=O)N[C@@H](CC(N)=O)C(=O)N[C@@H](Cc2ccccc2)C(=O)N[C@@H](CC(C)C)C(=O)N1)[C@@H](C)O)C(C)C)[C@@H](C)CC)[C@@H](C)O)C(=O)N[C@@H](CC(=O)O)C(=O)N[C@@H](CCCCN)C(=O)N[C@H](C(=O)N[C@@H](CC(C)C)C(=O)N[C@@H](CCCNC(=N)N)C(=O)N1CCC[C@H]1C(=O)N[C@@H](CCC(N)=O)C(=O)NCC(=O)O)C(C)C (H-RKCNFLCKLKEKLRTVITSHIDKVLRPQG-OH; disulfide 3-7)
Candida albicans [1]
  MIC: 2.35 µg/mL (≈ 0.686 µM)
RAW264.7 [2]
  Activity: Non-toxic
Escherichia coli [3]
  CFU: 0
RAW264.7 [4]
  Activity: Toxic
Escherichia coli [5]
  CFU: 11.3
RAW264.7 [6]
  inhibition at 20 µg/mL: 60%
Escherichia coli [7]
  MIC: 1.37 µM (≈ 4.69 µg/mL)
Escherichia coli [8]
  CFU: 11.3
Pseudomonas aeruginosa [9]
  MIC: 18.8 µg/mL (≈ 5.48 µM)
Staphylococcus aureus [10]
  MIC: 2.74 µM (≈ 9.38 µg/mL)
Escherichia coli [11]
  MIC: 2.35 µg/mL (≈ 0.686 µM)
Candida albicans [12]
  MIC: 1.37 µM (≈ 4.69 µg/mL)
[13]
  hemolysis at 0.5 h, 50 ug/mL: 5.5%
Escherichia coli [14]
  Activity: Active
RAW264.7 [15]
  inhibition at 20 µg/mL: 70%
Pseudomonas aeruginosa [16]
  MIC: 2.74 µM (≈ 9.38 µg/mL)
Candida albicans [17]
  MIC: 2.35 µg/mL (≈ 0.686 µM)
Bacillus subtilis [18]
  MIC: > 100 µg/mL
RAW264.7 [19]
  inhibition at 2.5 µg/mL: 17%
Staphylococcus aureus [20]
  MIC: 4.69 µg/mL (≈ 1.37 µM)
Staphylococcus aureus [21]
  MIC: 9.38 µg/mL (≈ 2.74 µM)
Candida albicans [22]
  MIC: 2.35 µg/mL (≈ 0.686 µM)
Pseudomonas aeruginosa [23]
  MIC: 9.38 µg/mL (≈ 2.74 µM)
RAW264.7 [24]
  inhibition at 20 µg/mL: 68%
Candida albicans [25]
  MIC: 5.48 µM (≈ 18.8 µg/mL)
RAW264.7 [26]
  inhibition at 20 µg/mL: 86%
Bacillus subtilis [27]
  MIC: > 100 µg/mL
RAW264.7 [28]
  Activity: 2.7%
Bacillus subtilis [29]
  MIC: > 100 µg/mL
RAW264.7 [30]
  inhibition at 5 µg/mL: 30%
RAW264.7 [31]
  inhibition: Dose-dependent effect
